Data taken from ChEMBL document CHEMBL3243948, “Vitamin B6 antagonists obtained by replacing or modifying the 2-methyl group” (J Med Chem, 1977).
Activity calls are given as the source filed them. No cut-off for these calls is given here.

Experiments:
TA3 [1] = assay: Growth inhibition of mouse TA3 cells at 1 X 10^-4 M in presence of 10^-7 M pyridoxal; type: functional, cell-based
TA3 [2] = assay: Growth inhibition of mouse TA3 cells in presence of 10^-7 M pyridoxal; type: functional
Method in brief: (§1)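 Mouse mammary adenocarcinoma TA3 cells cultured in Eagle's medium with minimal pyridoxal (1 X 10^-7 M) to sustain growth. Compounds were scored for inhibition of growth.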

TA3 [3] = assay: Growth inhibition of mouse TA3 cells in presence of 10^-5 M pyridoxal; type: functional
Method in brief: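 TA3 mouse mammary adenocarcinoma cells grown in complete Eagle's medium, which holds a higher pyridoxal level than the minimal medium. Compounds were tested for growth inhibition.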

TA3 [4] = assay: Growth inhibition of mouse TA3 cells in presence of 10^-7 M pyridoxal relative to control; type: functional; method in brief: as §1
Pyridoxal kinase = molecular target: T1, Pyridoxal kinase (Homo sapiens, UniProt O00764); assay: Competitive inhibition of pyridoxal phosphokinase (unknown origin)
T1 sequence (O00764 whole entry): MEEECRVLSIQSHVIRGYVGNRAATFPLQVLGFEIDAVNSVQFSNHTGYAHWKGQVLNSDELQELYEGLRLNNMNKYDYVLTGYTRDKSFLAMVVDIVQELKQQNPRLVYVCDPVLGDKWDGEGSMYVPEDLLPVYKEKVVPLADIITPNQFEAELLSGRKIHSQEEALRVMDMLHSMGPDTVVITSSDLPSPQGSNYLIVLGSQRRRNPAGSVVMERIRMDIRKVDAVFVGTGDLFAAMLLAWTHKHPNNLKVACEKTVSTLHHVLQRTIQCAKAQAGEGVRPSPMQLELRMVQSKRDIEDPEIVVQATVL
Method in brief: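 Inhibitor tested against pyridoxal phosphokinase-catalysed phosphorylation of pyridoxal (substrate). Ki derived from competitive kinetics.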

[5] = Mus musculus, TA3, read-out: ID50 (the source's name)

Row | SMILES | growth inhibition (GI) (TA3 [1]) | ID50 (TA3 [2]) | further results
1 | COc1cncc(C(=O)O)c1C(=O)O | inactive |  | 
2 | Br.COC(=O)N(C)c1ncc(CO)c(CO)c1OCc1ccccc1 |  | 1.6 ×10⁻⁴ M | 
3 | OCc1cnc(F)c(O)c1CO |  | >1 ×10⁻⁴ M | 
4 | O=Cc1ncc(CO)c(CO)c1O |  | 1.7 ×10⁻⁴ M | 
5 | Cl.Nc1ncc(CO)c(CO)c1O |  | 1.25 ×10⁻⁵ M | growth inhibition (GI) (TA3 [3]): inactive
6 | CC1(C)OCc2cnc(CCl)c(OCc3ccccc3)c2CO1.Cl |  | 12 ×10⁻⁵ M | 
7 | COC(=O)c1cncc(OC)c1C(=O)OC | inactive |  | 
8 | NC(=O)c1ncc(CO)c(CO)c1O |  | 1 ×10⁻⁴ M | growth inhibition (GI) (TA3 [4]): 40%
9 | COc1c(C(=O)O)ncc(C(=O)O)c1C(=O)O | inactive |  | 
10 | Cn1c(=O)oc2c(CO)c(CO)cnc21 |  | >1 ×10⁻⁴ M | 
11 | C=Cc1ncc(CO)c(CO)c1O |  |  | IC50 (TA3 [2]; [5]): 9.4 µM; IC50 (TA3 [3]; [5]): 9.4 µM
12 | NCc1ncc(CO)c(CO)c1O |  | 1 ×10⁻⁵ M | growth inhibition (GI) (TA3 [4]): 25%
13 | O=C(O)c1ncc(CO)c(CO)c1O |  | >1 ×10⁻⁴ M | 
14 | CNc1ncc(CO)c(CO)c1O.Cl |  | 1 ×10⁻⁴ M | growth inhibition (GI) (TA3 [4]): 15%
15 | COc1cncc(CO)c1CO | inactive |  | 
16 | O=C(SCc1ncc(CO)c(CO)c1OCc1ccccc1)c1ccccc1 |  | 3 ×10⁻⁵ M | 
17 | COc1cncc2c1C(=O)OC2=O | inactive |  | 
18 | CCOC(=O)c1cncc(OC)c1C(=O)OCC | inactive |  | 
19 | N/N=C/c1ncc(CO)c(CO)c1O |  | 2.3 ×10⁻⁴ M | 
20 | OCc1cnc(/C=N/N=C/c2ncc(CO)c(CO)c2O)c(O)c1CO |  | 1.6 ×10⁻⁵ M | ID50 (TA3 [3]): 1.1 ×10⁻⁵ M
21 | OCc1cnc(Cl)c(O)c1CO |  | 4.5 ×10⁻⁵ M | growth inhibition (GI) (TA3 [3]): inactive; Ki (Pyridoxal kinase): 24 µM
22 | COc1c(C)ncc(CO)c1CO | inactive |  | 
23 | C#Cc1ncc(CO)c(CO)c1O |  |  | Ki (Pyridoxal kinase): 105 µM
